ChEMBL document CHEMBL1949657, “Chemical modification of the multitarget neuroprotective compound fisetin” (J Med Chem, 2012)
Calls of active or inactive are those of the source.

Key:
[1] = Antioxidant activity against ABTS radical assessed as trolox equivalent after 4 mins by TEAC assay; assay type: functional
Procedure, shortened: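 ABTS radical cation formed overnight with potassium persulfate and diluted to OD ~0.7 at 734 nm, then mixed with derivative in ethanol. Loss of A734 followed over 4 min. TEAC = slope of % absorbance inhibition vs concentration divided by the slope for Trolox.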

N9 = assay: Antiinflammatory activity in mouse N9 cells assessed as reduction of LPS-induced microglial activation at 1 to 10 uM measured as nitrite level after 24 hrs by Griess reagent-based assay; assay type: functional; design: scale not given: the % may be the effect or the level left
Procedure, shortened: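 N9 microglia in DME with 7.5% DFCS, given 10 μg/ml LPS alone or with derivatives (1–10 μM) for 24 h. Medium spun to remove floating cells, then nitrite measured with Griess reagent, 10 min at room temperature, absorbance 550 nm. Fisetin 10 μM as positive control. Tested twice; positives tested a third time.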

HT-22 [2] = assay: Neuroprotective activity in mouse HT22 cells assessed as reduction in IAA-induced ischemia after 24 hrs by MTT assay; assay type: functional, cell-based
Procedure, shortened: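 HT22 cells seeded at 5×10^3/well. Next day switched to DMEM + 7.5% DFCS with 20 μM IAA ± derivative doses for 2 h, then IAA-free medium with derivative for 20 h. MTT 2.5 μg/ml for 4 h at 37 °C, solubilised in DMF/SDS pH 4.7, A570 read. Controls for compound toxicity and assay interference. EC50 from dose series; tested twice, third time if EC50 < 1 μM.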

HT-22 [3] = assay: Neuroprotective activity against glutamate-induced GSH loss in mouse HT22 cells assessed as intracellular GSH level at 1 to 10 uM after 24 hrs; assay type: functional, cell-based
Procedure, shortened: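 HT22 cells given derivatives (1–10 μM) with 5 mM glutamate. After 24 h, cell extracts analysed for total intracellular GSH by chemical assay. Fisetin 10 μM as positive control. Tested twice; positives tested a third time.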

HT-22 [4] = assay: Ratio of fisetin EC50 to compound EC50 for neuroprotectivie activity in mouse HT22 cells; assay type: functional
PC-12 = assay: Neurotrophic activity in rat PC12 cells assessed as neurite outgrowth at 1 to 10 uM after 24 hrs; assay type: functional, cell-based
Procedure, shortened: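 PC12 cells in N2 medium given derivatives (1–10 μM) for 24 h, fisetin 10 μM as positive control. 100 cells counted in each of three fields. A cell scored positive with ≥1 neurite longer than one cell-body diameter. Tested twice; positives tested a third time.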

HT-22 [5] = assay: Induction of Nrf2 expression in mouse HT22 cells from 1 to 4 hrs by immunoblotting; assay type: functional, cell-based
Procedure, shortened: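 Nuclear extracts taken from untreated and derivative-treated cells at 1, 2 and 4 h. Equal protein run on 10% SDS-PAGE, blotted to nitrocellulose (Ponceau-S loading check). Probed with anti-Nrf2 (1/1000) and anti-β-actin, HRP secondary, chemiluminescence. Tested twice; positives tested a third time.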

Oryctolagus cuniculus = assay: Neuroprotective activity in New Zealand white rabbit small clot embolism model assessed as reduction in stroke-induced behavioural deficits at 50 mg/kg, iv administered 5 mins post-embolization measured after 24 hrs; assay type: functional, organism-based; design: dose 50 mg/kg, route intravenous
[6] = Mus musculus, HT-22, 24 h, read-out: EC50

EC50 (Oryctolagus cuniculus) [nM]	Structure (SMILES)	Activity [1] [equiv]	Activity (N9) [%]	EC50 (HT-22 [2]; [6]) [nM]	Activity (HT-22 [3])	Ratio EC50 (HT-22 [4])	Activity (PC-12)	Activity (HT-22 [5])	EC50 (HT-22 [2]; ht-22)
	COc1ccc(-c2oc3cc(C)c(C)cc3c(=O)c2O)cc1O	1.74	72	20	inactive	10	inactive		
	CN(C)c1ccc(-c2oc3c(ccc4ccccc43)c(=O)c2O)cc1	0.93	0	40	Active		inactive	inactive	
	O=c1c(O)c(-c2ccc(N3CCCC3)c(O)c2)oc2c1ccc1ccccc12	2.1	50	5	Active	600	Active	inactive	
	Cc1cc2oc(-c3ccc(N4CCCC4)cc3)c(O)c(=O)c2cc1C	2.4	0	90	Active		Active	inactive	
	COc1cc(-c2ccc(O)c(O)c2)nc2ccccc12	0.36	85	40	Active	75	inactive	inactive	
	COc1cc(-c2oc3cc(C)c(C)cc3c(=O)c2O)ccc1O	1.89	77	40	inactive	10	inactive		
2000	O=c1c(O)c(-c2ccc(O)c(O)c2)oc2cc(O)ccc12 [FISETIN]	3	80	3000	Active		Active	Active	
	COc1cc(-c2cc(=O)c3cc(C)c(C)cc3o2)ccc1O	0.12	41	30	inactive	10	inactive		
	O=C(/C=C/c1ccc(O)c(O)c1)c1ccc2ccccc2c1O	2.8	75	80	Active		Active	Active	
	O=c1c(O)c(-c2ccc(O)c(O)c2)oc2ccccc12	2	80	500	Active	6	Active	Active	
	Cc1cc2oc(-c3ccc(N4CCCC4)c(O)c3)c(O)c(=O)c2cc1C	2.79	21	15	Active		Active	inactive	
	Cc1cc(O)c(C(=O)/C=C/c2ccc(O)c(O)c2)cc1C	2.7	94	50	Active		Active	Active	
	COc1ccc(/C=C/C(=O)c2cc(C)c(C)cc2O)cc1OCc1ccccc1	0.12	70		Active		Active	Active	Not Active
	Cc1cc2oc(-c3ccc(N(C)C)cc3)c(O)c(=O)c2cc1C	3	11	20	Active		inactive	inactive	
